Publication PMC7391373 (ACS Omega, 2020)

Legend:
[1] = tested on: P. falciparum 3D7 (chloroquine-sensitive); test: schizont maturation inhibition assay, 3D7 strain; type: cell-based, Plasmodium falciparum
How it was run: (§1)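 P. falciparum (3D7 chloroquine-sensitive; RKL-9 chloroquine-resistant) was cultured in A+ human erythrocytes in RPMI-1640 with 10% human AB+ serum. Ring-synchronized parasites (2–3% parasitemia, 1.8% final haematocrit) were exposed in duplicate to test compound at 1–16 μg/mL for 48 h at 37 °C, 5% CO2. Positive controls were chloroquine 10 μM and artesunate 2 μM. Schizont inhibition versus controls was scored on Giemsa smears. SI was calculated as CC50 (HeLa/fibroblasts) divided by IC50.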

[2] = tested on: P. falciparum RKL-9 (chloroquine-resistant); test: schizont maturation inhibition assay, RKL-9 strain; type: cell-based, Plasmodium falciparum
How it was run: as §1

[3] = in vitro cytotoxicity, MTT assay, dermal fibroblasts; type: cell-based; conditions: human, primary culture of normal human dermal fibroblasts
How it was run: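 HeLa cells and primary normal human dermal fibroblasts (fibroblasts used within seven passages) were kept in DMEM with 10% fetal calf serum and 2 mM glutamine at 37 °C, 5% CO2. Cells were seeded at 5000–10 000 per well; after 24 h they received test compound (10–640 μg) in duplicate for 48 h. MTT (1 mg/mL stock) was added for 1 h, formazan was dissolved in DMSO, and OD was read at 450 nm.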

[4] = tested on: RAW 264.7 murine macrophage cells; test: determination of nitric oxide; type: cell-based
[5] = tested on: Plasmodium berghei (NK-65); test: in vivo suppressive activity, Peter's 4 day test; conditions: for chemosuppression (%), day 5 / parasitemia (%), day 5 / mean survival time (MST): mice; for parasitemia (%), day 28: surviving mice
How it was run: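 Peters 4-day suppressive test in Laca Swiss albino mice (6–8 weeks, 25 ± 2 g), five per group. On D0, mice received 1 × 10^6 P. berghei NK-65-infected erythrocytes i.p. Dosing began 1 h post-inoculation, oral, once daily D0–D3 (0.2 mL). Giemsa tail smears were taken 24 h after the last dose. Chemosuppression was calculated from mean parasitemia relative to infected controls. Survival and parasitemia were followed to day 28.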

[6] = biochemical assays, liver and kidney function tests; type: in vivo, Mus musculus
How it was run: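 In P. berghei-infected Laca mice (oral dosing once daily D0–D3), blood was collected from the tail vein on day 10 and from survivors on day 28. Serum ALP, SGOT, SGPT and bilirubin (liver) and urea and creatinine (kidney) were measured with commercial diagnostic kits. Data are mean ± SD, five mice per group.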

[7] = acute toxicity; oral administration; cited from earlier work
[8] = monotherapy 10 mg/kg oral OD D0–D3
[9] = monotherapy 20 mg/kg oral OD D0–D3
[10] = monotherapy 50 mg/kg oral OD D0–D3
[11] = monotherapy 100 mg/kg oral OD D0–D3
[12] = monotherapy 4 mg/kg oral OD D0–D3

With `COC(=O)[C@@H]1Cc2c([nH]c3ccccc23)[C@@H](c2ccc3c(c2)OCO3)N1` [9a, (1R,3S)-methyl 1-(benzo[d][1,3]dioxol-5-yl)-2,3,4,9-tetrahydro-1H-pyrido[3,4-b]indole-3-carboxylate] the “selectivity index (SI)” value ([1]; CC50 / IC50 on 3D7) was greater than 10, the IC50 ([1]; Plasmodium falciparum, 3D7, 48 h, 3D7 strain, 48 h) was less than 1 µg/mL and the inhibition at 1 µg/mL ([1]; Plasmodium falciparum, 3D7, read-out: inhibition (schizont maturation)) was greater than 75%. The “selectivity index (SI)” value ([2]; CC50 / IC50 on RKL-9) was greater than 10, the IC50 ([2]; Plasmodium falciparum, 48 h, RKL-9 strain) was less than 1 µg/mL and the inhibition at 1 µg/mL ([2]; Plasmodium falciparum, read-out: inhibition (schizont maturation)) was greater than 75%. The viability at 48 h, 640 μg/mL [3] was 56.5 ± 5.07%, the “nitrite production from macrophages” value ([4]; 100 μg/mL) was “comparable to the normal cells” and the “chemosuppression (%), day 5” value [5, 8] was 40.49%. For the same molecule, the “parasitemia (%), day 5” value [5, 8] was 17.31 ± 2.40 (n = 5) %, the “chemosuppression (%), day 5” value [5, 9] was 46.82% and the “parasitemia (%), day 5” value [5, 9] was 15.47 ± 2.69 (n = 5) %. For the same molecule, the “chemosuppression (%), day 5” value [5, 10] was 64.76%, the “parasitemia (%), day 5” value [5, 10] was 10.25 ± 4.93 (n = 5) % and the “parasitemia (%), day 28” value [5, 10] was 3.43 ± 0.51 (n = 2) %. The “mean survival time (MST)” value ([5]; monotherapy 50 mg/kg) was 21.8 ± 6.09 days, the “chemosuppression (%), day 5” value [5, 11] was 91.19% and the “parasitemia (%), day 5” value [5, 11] was 2.56 ± 1.71 (n = 5) %. For the same molecule, the “parasitemia (%), day 28” value [5, 11] was 2.41 ± 0.97 (n = 3) %, the “mean survival time (MST)” value ([5]; monotherapy 100 mg/kg) was 22.6 ± 7.79 days and the “levels of renal function biomarkers (creatinine, urea)” value ([6]; monotherapy 100 mg/kg) was “within the normal range”. For the same molecule, the “levels of ALP, SGOT, SGPT, and bilirubin” value ([6]; monotherapy 50 and 100 mg/kg, day 10 and day 28) was “within normal range” and the LD50 [7] was greater than 4000 mg/kg.
In the case of `C[C@H]1[C@H](OC(=O)CCC(=O)O)O[C@@H]2O[C@@]3(C)CC[C@H]4[C@H](C)CC[C@@H]1[C@@]24OO3` [artesunate, reference compound], the inhibition at 2 µM ([1]; Plasmodium falciparum, 3D7) is reported as 100%, the inhibition at 2 µM ([2]; Plasmodium falciparum) is reported as 100% and the “nitrite production from macrophages” value ([4]; 2 μM) is reported as “comparable to the normal cells”. For the same molecule, the “chemosuppression (%), day 5” value [5, 12] was 94.01%, the “parasitemia (%), day 5” value [5, 12] was 1.74 ± 0.83 (n = 5) % and the “mean survival time (MST)” value ([5]; monotherapy 4 mg/kg) was 18.6 ± 2.19 days. The “chemosuppression (%), day 5” value [5, 10] was 99.89%, the “parasitemia (%), day 5” value [5, 10] was 0.03 ± 0.01 (n = 5) % and the “parasitemia (%), day 28” value [5, 10] was 0 ± 0 (n = 2) %. The “mean survival time (MST)” value ([5]; monotherapy 50 mg/kg) was 22.4 ± 5.77 days.
With `CCN(CC)CCCC(C)Nc1ccnc2cc(Cl)ccc12` (centres unmarked) [chloroquine, reference compound] the inhibition at 10 µM ([1]; Plasmodium falciparum, 3D7) was 96.8%, the inhibition at 10 µM ([2]; Plasmodium falciparum) was 96.8% and the “chemosuppression (%), day 5” value [5, 8] was 94.22%. For the same molecule, the “parasitemia (%), day 5” value [5, 8] was 1.68 ± 1.06 (n = 5) % and the “parasitemia (%), day 28” value [5, 8] was 0 ± 0 (n = 5) %.
